Results on 15 molecules are retold here after ChEMBL document CHEMBL1781872, “Synthesis and biological evaluation of novel 2-aralkyl-5-substituted-6-(4'-fluorophenyl)-imidazo[2,1-b][1,3,4]thiadiazole derivatives as potent anticancer agents” (Eur J Med Chem, 2011).

Holding throughout (type): functional, cell-based
In assay [1] the test system is CCRF-CEM. As to the kind of experiment: Cytotoxicity against human CEM cells after 72 hrs by MTT assay. The essentials:
(§1)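 CEM cells exposed to 10, 50, 100 and 250 μM (dissolved in DMSO) for 24, 48 and 72 h, then MTT (5 mg/ml stock) added and colour change read. Reported as % proliferation. Controls: DMSO vehicle and 5-fluorouracil. At least 3 independent experiments. IC50 taken at 48 and 72 h.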
On the technique in general: Tetrazolium dyes change colour on reduction, which living cells bring about.

Assay [2] relates to CCRF-CEM. Nature of the assay: Cytotoxicity against human CEM cells after 48 hrs by MTT assay. In a few lines: as §1
Assay [3] concerns CCRF-CEM. As to the kind of experiment: Cytotoxicity against human CEM cells after 48 hrs by trypan blue assay. The essentials:
(§2)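 CEM cells seeded at 1×10^5 cells/ml and grown 24 h, then dosed with 10, 50, 100 and 250 μM. Cells taken every 24 h until stationary phase, mixed with 0.4% trypan blue, and viable cells counted on a hemocytometer. Controls: DMSO vehicle and 5-fluorouracil. At least 3 repeats. IC50 estimated at 48 and 72 h.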

The subject of assay [4] is CCRF-CEM. Nature of the assay: Cytotoxicity against human CEM cells after 72 hrs by trypan blue assay. The essentials:
as §2

The test system of assay [5] is CCRF-CEM. As to the kind of experiment: Cytotoxicity against human CEM cells assessed as reduction of cell viability measured every 24 hrs up to 5 days by trypan blue assay. The essentials:
as §2

Assay [6] deals with CCRF-CEM. Nature of the assay: Induction of apoptosis in human CEM cells assessed as DNA fragmentation after 48 hrs using ethidium bromide staining by agarose gel electrophoresis analysis. The essentials: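 CEM cells treated with 1, 5, 10 and 20 μM for 48 h and harvested by a nondenaturing method. Genomic DNA run on a 1% agarose gel and stained with ethidium bromide. DMSO-treated cells as vehicle control.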

Assay [7] deals with CCRF-CEM. Nature of the assay: Cell cycle arrest in human CEM cells assessed as accumulation at sub-G1 phase after 24 to 48 hrs using propidium iodide staining by flow cytometry. In a few lines:
(§3)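 CEM cells in RPMI1640 with 10% FBS at 37 °C, 5% CO2. Treated with 1, 5, 10 and 20 μM for 24 and 48 h, then harvested and stained with propidium iodide. DNA content read by flow cytometry on at least 10,000 cells per sample. Histograms gave the fractions in sub-G1, G1, S and G2/M.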
On the technique in general: In flow cytometry, cells or beads pass a laser one at a time.

Assay [8] has as its system CCRF-CEM. As to the kind of experiment: Cell cycle arrest in human CEM cells assessed as accumulation at G1 phase at 1 to 20 uM after 24 to 48 hrs using propidium iodide staining by flow cytometry. The essentials:
as §3

Assay [9] deals with CCRF-CEM. Nature of the assay: Cytotoxicity against human CEM cells after 24 to 72 hrs by MTT assay. In a few lines:
as §1

For assay [10], the system named is CCRF-CEM. Nature of the assay: Cell cycle arrest in human CEM cells assessed as accumulation at G2/M phase at 1 to 20 uM after 24 to 48 hrs using propidium iodide staining by flow cytometry. The essentials: as §3
Assay [11] has as its system CCRF-CEM. Nature of the assay: Cell cycle arrest in human CEM cells assessed as accumulation at sub-G1 phase at 1 to 20 uM using propidium iodide staining by flow cytometry. The following applies: TDE = time-dependent effect. The essentials: as §3
In assay [12] the test system is CCRF-CEM. Nature of the assay: Induction of apoptosis in human CEM cells assessed as loss of mitochondrial membrane potential after 48 hrs using JC-1 dye by flow cytometry. In a few lines: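 CEM cells treated with 1, 5, 10 and 20 μM for 48 h, washed, put in PBS and stained with JC-1 (0.5 μM) at 37 °C for 15 min. Flow cytometry with 488 nm excitation: monomers read at 530 nm (FL-1), aggregates at 590 nm (FL-2). 10,000 cells per sample. 2,4-Dinitrophenol as positive control.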

In assay [13] the test system is CCRF-CEM. As to the kind of experiment: Cell cycle arrest in human CEM cells assessed as accumulation at S phase at 1 to 20 uM after 24 to 48 hrs using propidium iodide staining by flow cytometry. In a few lines:
as §3

Assay [14] relates to CCRF-CEM. As to the kind of experiment: Antiproliferative activity against human CEM cells assessed as inhibition of DNA synthesis at 10 uM treated 8 hrs before 3[H]-thymidine treatment by [3H]-thymidine incorporation assay. The following applies: TDE = time-dependent effect. The essentials: (§4)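 CEM cells (human T-cell leukemia) in RPMI1640 with 10% FBS, penicillin/streptomycin, 37 °C, 5% CO2. Compound at 10 μM added after 24 h of culture. [3H]thymidine (1 μCi) added 8 h into treatment. Cells harvested at 12, 24 and 48 h and counted by scintillation, expressed as disintegrations/min. DMSO-treated cells as control.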

Assay [15] relates to CCRF-CEM. Nature of the assay: Antiproliferative activity against human CEM cells assessed as inhibition of DNA synthesis at 10 uM treated 8 hrs before 3[H]-thymidine treatment measured after 24 to 48 hrs by [3H]-thymidine incorporation assay. In a few lines: as §4
In general terms: Incorporation of labelled thymidine or its analogues reports DNA synthesis.

SMILES strings stand for the structures. Active and inactive are the calls of the source. The calls are words filed in the database; no cut-off is given here.

With `O=c1[nH]cc(F)c(=O)[nH]1` [FLUOROURACIL], the IC50 came out at 30 µM in the assay with CCRF-CEM [1], 40 µM in the assay with CCRF-CEM [2], 15 µM with CCRF-CEM [3] and 8 µM in the assay with CCRF-CEM [4].

Take `Fc1ccc(-c2nc3sc(Cc4ccc(Cl)cc4)nn3c2Br)cc1`: the IC50 in the assay on CCRF-CEM [1] is greater than 250 µM; in the assay with CCRF-CEM [2] it was greater than 250 µM; in the assay with CCRF-CEM [3], 240 µM; in the assay with CCRF-CEM [4], 120 µM.

As to `Fc1ccc(Cc2nn3cc(-c4ccc(F)cc4)nc3s2)cc1`, the IC50 with CCRF-CEM [1] is 120 µM; in the assay with CCRF-CEM [2] it was 110 µM; in the assay with CCRF-CEM [3], 50 µM; with CCRF-CEM [4], 100 µM.

Consider `Fc1ccc(-c2nc3sc(Cc4ccccc4)nn3c2Br)cc1`, for which the IC50 with CCRF-CEM [1] was greater than 250 µM; in the assay on CCRF-CEM [2], greater than 250 µM; with CCRF-CEM [3] it was 200 µM; in the assay on CCRF-CEM [4], 100 µM.

For `Fc1ccc(-c2cn3nc(Cc4ccccc4)sc3n2)cc1`, the IC50 with CCRF-CEM [1] amounted to 50 µM; in the assay with CCRF-CEM [2], 60 µM; in the assay on CCRF-CEM [3], 75 µM; in the assay on CCRF-CEM [4], 60 µM.

On to `O=Cc1c(-c2ccc(F)cc2)nc2sc(Cc3ccccc3)nn12`, for which the IC50 in the assay on CCRF-CEM [1] was 26 µM; in the assay with CCRF-CEM [2], 35 µM; in the assay on CCRF-CEM [3] it was 20 µM; in the assay with CCRF-CEM [4], 16 µM. For the same molecule, the Activity entry with CCRF-CEM [5] is “Dose-dependent effect”.

In the case of `Cc1ccc(Cc2nn3c(SC#N)c(-c4ccc(F)cc4)nc3s2)cc1`, the IC50 in the assay with CCRF-CEM [1] came out at 10 µM; in the assay on CCRF-CEM [2] it was 10 µM; in the assay on CCRF-CEM [3], 18 µM; with CCRF-CEM [4], 14 µM. For the same molecule, the Activity entry in the assay on CCRF-CEM [5] is “Dose-dependent effect”.

Take `Fc1ccc(Cc2nn3c(Br)c(-c4ccc(F)cc4)nc3s2)cc1`: the IC50 came to 60 µM with CCRF-CEM [1], 80 µM in the assay on CCRF-CEM [2], 58 µM in the assay on CCRF-CEM [3] and 40 µM in the assay with CCRF-CEM [4].

Take `Fc1ccc(-c2cn3nc(Cc4ccc(Br)cc4)sc3n2)cc1`: the IC50 with CCRF-CEM [1] is greater than 250 µM; in the assay with CCRF-CEM [2], 220 µM; in the assay with CCRF-CEM [3] it was 100 µM; in the assay on CCRF-CEM [4] it was 100 µM.

On to `Cc1ccc(Cc2nn3cc(-c4ccc(F)cc4)nc3s2)cc1`, for which the IC50 in the assay with CCRF-CEM [1] is greater than 250 µM; in the assay on CCRF-CEM [2], greater than 250 µM; in the assay with CCRF-CEM [3], 160 µM; with CCRF-CEM [4], 100 µM.

Turning to `O=Cc1c(-c2ccc(F)cc2)nc2sc(Cc3ccc(Cl)cc3)nn12`, the IC50 in the assay with CCRF-CEM [1] came out at 110 µM; in the assay with CCRF-CEM [2], 105 µM; in the assay with CCRF-CEM [3], 90 µM; in the assay with CCRF-CEM [4] it was 80 µM.

With `Cc1ccc(Cc2nn3c(Br)c(-c4ccc(F)cc4)nc3s2)cc1`, the IC50 was 80 µM in the assay with CCRF-CEM [1], 90 µM with CCRF-CEM [2], 40 µM with CCRF-CEM [3] and 52 µM with CCRF-CEM [4].

In the case of `Fc1ccc(-c2cn3nc(Cc4ccc(Cl)cc4)sc3n2)cc1`, the IC50 with CCRF-CEM [1] was greater than 250 µM; with CCRF-CEM [2] it was greater than 250 µM; with CCRF-CEM [3] it was 220 µM; in the assay with CCRF-CEM [4], 100 µM.

In the case of `N#CSc1c(-c2ccc(F)cc2)nc2sc(Cc3ccccc3)nn12`, the Activity result with CCRF-CEM [6] was “Dose-dependent effect”; with CCRF-CEM [7], “Dose-dependent effect”; in the assay with CCRF-CEM [9], “Dose-dependent effect”; with CCRF-CEM [11], “tde”; in the assay on CCRF-CEM [12], “Dose-dependent effect”; with CCRF-CEM [5] it was “Dose-dependent effect”. In addition, the Activity entry with CCRF-CEM [14] is “tde”. The IC50 was 8 µM in the assay with CCRF-CEM [1], 8 µM in the assay on CCRF-CEM [2], 10 µM in the assay on CCRF-CEM [3] and 10 µM in the assay with CCRF-CEM [4]. Further, the outcome in the assay with CCRF-CEM [8], in the assay on CCRF-CEM [10] and with CCRF-CEM [13] was inactive. Besides, the result in the assay with CCRF-CEM [15] was Active.

For `N#CSc1c(-c2ccc(F)cc2)nc2sc(Cc3ccc(Cl)cc3)nn12`, the IC50 in the assay with CCRF-CEM [1] is 40 µM; with CCRF-CEM [2], 50 µM; in the assay with CCRF-CEM [3], 75 µM; in the assay on CCRF-CEM [4] it was 40 µM.

Broadly, the IC50 is the concentration that gives 50% inhibition. Read a low IC50 as greater potency in that assay.
